Legend:
Integrin alpha-4/beta-7 = target: T1, Integrin alpha-4/beta-7 (Homo sapiens, UniProt P13612+P26010); test: Inhibition of [125I]MAdCAM-Ig binding to human integrin alpha4-beta7 of RPMI-8866 cells; format: cell-based
T1 sequence (P13612 whole entry): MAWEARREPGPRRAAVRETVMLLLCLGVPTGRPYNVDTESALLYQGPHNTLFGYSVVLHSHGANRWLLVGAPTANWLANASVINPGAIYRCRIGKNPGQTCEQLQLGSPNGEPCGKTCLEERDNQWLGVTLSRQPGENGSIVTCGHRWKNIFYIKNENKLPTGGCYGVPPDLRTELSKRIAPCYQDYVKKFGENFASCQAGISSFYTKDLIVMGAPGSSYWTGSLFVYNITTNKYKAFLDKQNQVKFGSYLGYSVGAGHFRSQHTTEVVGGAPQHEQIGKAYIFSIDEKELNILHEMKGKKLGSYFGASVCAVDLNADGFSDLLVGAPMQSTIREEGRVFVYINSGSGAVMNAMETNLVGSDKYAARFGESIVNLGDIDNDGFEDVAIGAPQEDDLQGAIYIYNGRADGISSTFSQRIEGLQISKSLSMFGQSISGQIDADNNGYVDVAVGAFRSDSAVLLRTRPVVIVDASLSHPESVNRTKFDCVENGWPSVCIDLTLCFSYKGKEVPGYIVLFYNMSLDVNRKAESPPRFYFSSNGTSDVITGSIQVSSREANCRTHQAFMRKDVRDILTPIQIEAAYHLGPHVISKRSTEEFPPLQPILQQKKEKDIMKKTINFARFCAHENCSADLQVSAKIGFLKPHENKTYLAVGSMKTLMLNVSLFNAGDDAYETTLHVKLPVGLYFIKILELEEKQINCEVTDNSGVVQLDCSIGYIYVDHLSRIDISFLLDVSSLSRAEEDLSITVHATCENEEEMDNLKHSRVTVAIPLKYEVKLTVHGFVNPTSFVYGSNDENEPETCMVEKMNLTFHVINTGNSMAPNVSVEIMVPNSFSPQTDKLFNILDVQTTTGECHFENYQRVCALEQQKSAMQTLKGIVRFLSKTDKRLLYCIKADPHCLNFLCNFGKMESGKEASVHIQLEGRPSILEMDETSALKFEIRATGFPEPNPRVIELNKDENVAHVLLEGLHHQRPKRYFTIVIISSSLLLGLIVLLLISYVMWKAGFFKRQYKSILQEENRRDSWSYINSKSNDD
T1 sequence (P26010 whole entry): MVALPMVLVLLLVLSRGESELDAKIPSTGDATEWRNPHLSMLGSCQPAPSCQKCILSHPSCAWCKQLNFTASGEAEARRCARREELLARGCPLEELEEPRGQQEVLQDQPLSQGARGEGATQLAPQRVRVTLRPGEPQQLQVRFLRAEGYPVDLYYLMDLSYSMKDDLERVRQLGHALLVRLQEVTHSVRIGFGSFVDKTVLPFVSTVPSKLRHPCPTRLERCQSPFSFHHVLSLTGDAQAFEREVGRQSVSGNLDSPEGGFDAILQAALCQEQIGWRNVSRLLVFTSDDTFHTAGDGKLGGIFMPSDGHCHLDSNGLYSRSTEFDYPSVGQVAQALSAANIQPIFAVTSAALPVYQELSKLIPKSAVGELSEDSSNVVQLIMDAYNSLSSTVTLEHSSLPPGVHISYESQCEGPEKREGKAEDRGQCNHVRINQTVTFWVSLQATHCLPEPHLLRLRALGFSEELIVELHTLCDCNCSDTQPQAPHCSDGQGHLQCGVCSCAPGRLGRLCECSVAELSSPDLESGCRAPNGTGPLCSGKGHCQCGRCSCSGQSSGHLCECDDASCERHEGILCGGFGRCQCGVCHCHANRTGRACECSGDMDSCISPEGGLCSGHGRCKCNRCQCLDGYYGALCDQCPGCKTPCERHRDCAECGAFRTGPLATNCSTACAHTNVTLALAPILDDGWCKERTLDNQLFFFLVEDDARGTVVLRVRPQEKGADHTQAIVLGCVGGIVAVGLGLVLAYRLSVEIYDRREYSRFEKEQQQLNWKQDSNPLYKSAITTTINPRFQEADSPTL

[1] = Oral bioavailability in rat (Sprague-Dawley) (dose 1 mg/kg i.v.); format: ADME, organism-based; settings: in vivo, 2 mg/kg
In short: (§1)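 Sprague–Dawley rats given 1 mg/kg iv and 2 mg/kg po. Plasma half-life taken over 0–8 h.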

Integrin alpha-4/beta-1 = Integrin alpha-4/beta-1 (Homo sapiens, UniProt P05556+P13612); test: Inhibition of [125I]VCAM-Ig binding to human integrin alpha4-beta1 (VLA-4) of Jurkat cells; format: cell-based
In short: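 Filtered, washed, and bound radiolabel counted by scintillation. DMSO wells set 0% inhibition; cell-free wells set 100%. IC50 from ten-point titration by four-parameter fit, run in duplicate.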

[2] = Plasma clearance rate in Sprague-Dawley rats; format: ADME, organism-based; settings: rat, read-out: Clp; in short: as §1
[3] = Plasma half-life was determined in Sprague-Dawley rats after 0-8 hr of administration; format: ADME, organism-based; settings: rat; in short: as §1

Integrin alpha-4/beta-1, sequence (P05556 whole entry, one chain of several): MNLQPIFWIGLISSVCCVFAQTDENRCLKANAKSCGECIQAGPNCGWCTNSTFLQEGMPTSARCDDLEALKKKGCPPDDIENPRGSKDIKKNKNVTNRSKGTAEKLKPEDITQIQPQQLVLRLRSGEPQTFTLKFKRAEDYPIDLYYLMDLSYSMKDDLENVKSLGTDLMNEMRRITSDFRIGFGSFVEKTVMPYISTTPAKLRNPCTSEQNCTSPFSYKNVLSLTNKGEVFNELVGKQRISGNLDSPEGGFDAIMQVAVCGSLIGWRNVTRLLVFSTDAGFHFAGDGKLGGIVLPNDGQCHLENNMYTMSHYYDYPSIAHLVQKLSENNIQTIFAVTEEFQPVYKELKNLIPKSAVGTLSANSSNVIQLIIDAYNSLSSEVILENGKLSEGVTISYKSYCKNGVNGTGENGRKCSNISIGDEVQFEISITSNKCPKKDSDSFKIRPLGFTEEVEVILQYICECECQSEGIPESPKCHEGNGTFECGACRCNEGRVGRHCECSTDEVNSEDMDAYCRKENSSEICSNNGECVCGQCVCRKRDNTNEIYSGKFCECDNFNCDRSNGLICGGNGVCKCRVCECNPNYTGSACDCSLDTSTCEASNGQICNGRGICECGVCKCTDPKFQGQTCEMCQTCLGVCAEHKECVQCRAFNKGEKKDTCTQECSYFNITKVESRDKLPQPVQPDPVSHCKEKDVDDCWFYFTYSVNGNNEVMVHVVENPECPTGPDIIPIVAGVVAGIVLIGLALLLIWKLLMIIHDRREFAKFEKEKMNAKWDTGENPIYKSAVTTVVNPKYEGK

COc1cccc(OC)c1-c1ccc(CC(NC(=O)C2(S(=O)(=O)c3ccccc3)CCCC2)C(=O)O)cc1 (stereo unspecified)
IC50 (Integrin alpha-4/beta-7): 5 nM | bioavailability [1]: 22% | IC50 (Integrin alpha-4/beta-1): 0.11 nM | clearance [2]: 122 mL/min/kg

COc1cccc(OC)c1-c1ccc(C[C@H](NC(=O)[C@@H]2CCCN2c2ccccc2C#N)C(=O)O)cc1
half-life [3]: 18 min | IC50 (Integrin alpha-4/beta-7): 3.5 nM | bioavailability [1]: < 1% | IC50 (Integrin alpha-4/beta-1): 0.37 nM | clearance [2]: 69 mL/min/kg

COc1cccc(N2CCC[C@H]2C(=O)N[C@@H](Cc2ccc(-c3c(OC)cccc3OC)cc2)C(=O)O)c1
half-life [3]: 42 min | IC50 (Integrin alpha-4/beta-7): 5.8 nM | bioavailability [1]: 3% | IC50 (Integrin alpha-4/beta-1): 0.41 nM | clearance [2]: 64 mL/min/kg

COc1cccc(OC)c1-c1ccc(C[C@H](NC(=O)[C@@H]2CCCN2c2cc([N+](=O)[O-])cc([N+](=O)[O-])n2)C(=O)O)cc1
IC50 (Integrin alpha-4/beta-7): 17 nM | IC50 (Integrin alpha-4/beta-1): 0.38 nM

COc1cccc(OC)c1-c1ccc(C[C@H](NC(=O)[C@@H]2CCCN2c2ccccn2)C(=O)O)cc1
half-life [3]: 18 min | IC50 (Integrin alpha-4/beta-7): 18 nM | bioavailability [1]: 2% | IC50 (Integrin alpha-4/beta-1): 1.9 nM | clearance [2]: 29 mL/min/kg

COc1cccc(OC)c1-c1ccc(C[C@H](NC(=O)[C@@H]2CCCN2c2cncnc2)C(=O)O)cc1
IC50 (Integrin alpha-4/beta-7): 18.8 nM | IC50 (Integrin alpha-4/beta-1): 0.73 nM

COc1cccc(OC)c1-c1ccc(CC(NC(=O)C2CCCN2S(=O)(=O)c2ccccc2)C(=O)O)cc1 (stereo unspecified)
half-life [3]: 36 min | IC50 (Integrin alpha-4/beta-7): 2.5 nM | bioavailability [1]: 2% | IC50 (Integrin alpha-4/beta-1): 0.05 nM | clearance [2]: 127 mL/min/kg

COc1cccc(OC)c1-c1ccc(C[C@H](NC(=O)[C@@H]2CCCN2c2cccnc2)C(=O)O)cc1
half-life [3]: 12 min | IC50 (Integrin alpha-4/beta-7): 5.5 nM | bioavailability [1]: < 1% | IC50 (Integrin alpha-4/beta-1): 0.34 nM | clearance [2]: 43 mL/min/kg

COc1cccc(OC)c1-c1ccc(C[C@H](NC(=O)[C@@H]2CCCN2c2ccccc2)C(=O)O)cc1
half-life [3]: 36 min | IC50 (Integrin alpha-4/beta-7): 21 nM | bioavailability [1]: 14% | IC50 (Integrin alpha-4/beta-1): 0.61 nM | clearance [2]: 78 mL/min/kg

COc1cccc(OC)c1-c1ccc(C[C@H](NC(=O)[C@@H]2CCCN2c2cnccn2)C(=O)O)cc1
IC50 (Integrin alpha-4/beta-7): 8.9 nM | IC50 (Integrin alpha-4/beta-1): 0.17 nM

COc1cccc(OC)c1-c1ccc(C[C@H](NC(=O)[C@@H]2CCCN2c2ccc([N+](=O)[O-])cc2)C(=O)O)cc1
half-life [3]: 84 min | IC50 (Integrin alpha-4/beta-7): 17.1 nM | bioavailability [1]: < 1% | IC50 (Integrin alpha-4/beta-1): 1.1 nM | clearance [2]: > 100 mL/min/kg

COc1cccc(OC)c1-c1ccc(CC(NC(=O)C2(c3ccccc3)CCCC2)C(=O)O)cc1 (stereo unspecified)
IC50 (Integrin alpha-4/beta-7): 110 nM | bioavailability [1]: 55% | IC50 (Integrin alpha-4/beta-1): 3.2 nM | clearance [2]: 22 mL/min/kg

COc1cccc(OC)c1-c1ccc(C[C@H](NC(=O)[C@@H]2CCCN2c2cncc3ccccc23)C(=O)O)cc1
IC50 (Integrin alpha-4/beta-7): 45 nM | IC50 (Integrin alpha-4/beta-1): 1.1 nM

Reference: ChEMBL document CHEMBL1134871, “N-aryl-prolyl-dipeptides as potent antagonists of VLA-4” (Bioorg Med Chem Lett, 2002)
